Active and inactive are the calls of the source. No cut-off for these calls is given here.
Experiments:
Staphylococcus aureus [1] = assay: Antibacterial activity against clinical isolate of Staphylococcus aureus assessed as growth inhibition at 10 mg/ml after 16 to 20 hrs; type: functional, organism-based
How it was run: (§1)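 Disc diffusion: sterile filter discs loaded with 10 µl of a 10 mg/ml compound solution were placed on evenly inoculated LB or minimal medium agar plates and incubated 16–20 h at 37 °C. Growth inhibition around each disc was scored qualitatively (weak, partial, or strong). Controls were 10 µl of 1 mg/ml ampicillin and DMSO.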

Staphylococcus aureus [2] = assay: Antibacterial activity against methicillin-resistant Staphylococcus aureus Mu50 assessed as growth inhibition at 10 mg/ml after 16 to 20 hrs; type: functional, organism-based
How it was run: (§2)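 Disc diffusion assay. Sterile filter discs soaked with 10 µl of a 10 mg/ml compound solution were placed on evenly inoculated LB or minimal medium agar, then incubated 16–20 h at 37 °C. Growth inhibition was scored by eye on a graded scale from strong inhibition through weak or partial inhibition to none. DMSO served as the negative control.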

Staphylococcus aureus [3] = assay: Antibacterial activity against methicillin-resistant Staphylococcus aureus USA300 assessed as growth inhibition at 10 mg/ml after 16 to 20 hrs; type: functional, organism-based; how it was run: as §2
Escherichia coli [4] = assay: Antibacterial activity against clinical isolate of Escherichia coli assessed as growth inhibition at 10 mg/ml after 16 to 20 hrs; type: functional, organism-based; how it was run: as §1
Escherichia coli [5] = assay: Antibacterial activity against Escherichia coli 1655 assessed as growth inhibition at 10 mg/ml after 16 to 20 hrs; type: functional, organism-based; how it was run: as §1
Staphylococcus aureus [6] = assay: Antibacterial activity against methicillin-resistant Staphylococcus aureus Mu50 assessed as growth inhibition at 10 mg/ml after 16 to 20 hrs in presence of 0.2 mM L-histidine; type: functional, organism-based
How it was run: (§3)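 Histidine complementation disc assay. Discs soaked with 10 µl of a 10 mg/ml compound solution were placed on evenly inoculated minimal medium agar supplemented with 0.2 mM L-histidine, then incubated 16–20 h at 37 °C. Inhibition zones were scored by eye on a graded scale (strong, weak, partial, none).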

Staphylococcus aureus [7] = assay: Antibacterial activity against methicillin-resistant Staphylococcus aureus USA300 assessed as growth inhibition at 10 mg/ml after 16 to 20 hrs in presence of 0.2 mM L-histidine; type: functional, organism-based; how it was run: as §3
Escherichia coli [8] = assay: Antibacterial activity against Escherichia coli 1655 assessed as growth inhibition at 10 mg/ml after 16 to 20 hrs in presence of 0.2 mM L-histidine; type: functional, organism-based
How it was run: (§4)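 Histidine complementation: minimal medium agar plates were supplemented with 0.2mM L-histidine and evenly inoculated. Filter discs soaked with 10 µl of 10 mg/ml compound were applied, and plates were incubated 16–20 h at 37 °C. Inhibition was scored qualitatively. Ampicillin (10 µl, 1 mg/ml) and DMSO served as controls.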

Pseudomonas aeruginosa [9] = assay: Antibacterial activity against Pseudomonas aeruginosa PAO1 assessed as growth inhibition at 10 mg/ml after 16 to 20 hrs in presence of 0.2 mM L-histidine; type: functional, organism-based; how it was run: as §4
Pseudomonas aeruginosa [10] = assay: Antibacterial activity against Pseudomonas aeruginosa PAO1 assessed as growth inhibition at 10 mg/ml after 16 to 20 hrs; type: functional, organism-based; how it was run: as §1
[11] = Cytotoxicity against human CL1 cells expressing hTERT assessed as cell viability at 100 ug/ml after 24 hrs by trypan blue exclusion assay; type: cell-based
Staphylococcus aureus [12] = assay: Antibacterial activity against clinical isolate of Staphylococcus aureus assessed as growth inhibition at 1 mg/ml after 16 to 20 hrs; type: functional, organism-based
Staphylococcus aureus [13] = assay: Antibacterial activity against methicillin-resistant Staphylococcus aureus Mu50 assessed as growth inhibition at 1 mg/ml after 16 to 20 hrs; type: functional, organism-based
How it was run: (§5)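 Disc diffusion assay. Filter discs carrying 10 µl of a 1 mg/ml solution were placed on evenly inoculated LB or minimal medium agar plates, then incubated 16–20 h at 37 °C. Growth inhibition was scored by eye on a graded scale (strong, weak, partial, none).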

Staphylococcus aureus [14] = assay: Antibacterial activity against methicillin-resistant Staphylococcus aureus USA300 assessed as growth inhibition at 1 mg/ml after 16 to 20 hrs; type: functional, organism-based; how it was run: as §5
Escherichia coli [15] = assay: Antibacterial activity against clinical isolate of Escherichia coli assessed as growth inhibition at 1 mg/ml after 16 to 20 hrs; type: functional, organism-based
Escherichia coli [16] = assay: Antibacterial activity against Escherichia coli 1655 assessed as growth inhibition at 1 mg/ml after 16 to 20 hrs; type: functional, organism-based
Staphylococcus aureus [17] = assay: Antibacterial activity against methicillin-resistant Staphylococcus aureus Mu50 assessed as growth inhibition at 1 mg/ml after 16 to 20 hrs in presence of 0.2 mM L-histidine; type: functional, organism-based
How it was run: (§6)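 Discs carrying 10 µl of a 1 mg/ml solution were placed on evenly inoculated minimal medium agar containing 0.2 mM L-histidine, then incubated 16–20 h at 37 °C. Inhibition zones were scored by eye as strong, weak, partial or none.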

Staphylococcus aureus [18] = assay: Antibacterial activity against methicillin-resistant Staphylococcus aureus USA300 assessed as growth inhibition at 1 mg/ml after 16 to 20 hrs in presence of 0.2 mM L-histidine; type: functional, organism-based; how it was run: as §6
Escherichia coli [19] = assay: Antibacterial activity against Escherichia coli 1655 assessed as growth inhibition at 1 mg/ml after 16 to 20 hrs in presence of 0.2 mM L-histidine; type: functional, organism-based
Pseudomonas aeruginosa [20] = assay: Antibacterial activity against Pseudomonas aeruginosa PAO1 assessed as growth inhibition at 1 mg/ml after 16 to 20 hrs in presence of 0.2 mM L-histidine; type: functional, organism-based
[21] = Cytotoxicity against human CL1 cells expressing hTERT assessed as cell viability at 100 ug/ml after 24 hrs by MTT assay; type: cell-based

| SMILES | Activity (Staphylococcus aureus [1]) | Activity (Staphylococcus aureus [2]) | Activity (Staphylococcus aureus [3]) | Activity (Escherichia coli [4]) | Activity (Escherichia coli [5]) | Activity (Staphylococcus aureus [6]) | Activity (Staphylococcus aureus [7]) | Activity (Escherichia coli [8]) | Activity (Pseudomonas aeruginosa [9]) | Activity (Pseudomonas aeruginosa [10]) | other results |
| --- | --- | --- | --- | --- | --- | --- | --- | --- | --- | --- | --- |
| CC(=O)C1C(O)C(=O)N(c2ccc(C(=O)O)cc2)[C@H]1c1ccccc1 (stereo partly specified) | Active | Active | Active | Active | Active | inactive | inactive | inactive | inactive | Active | – |
| CCN(CCc1ccccc1)C(=O)CSc1ncccc1C(=O)O | – | – | – | – | Active | inactive | inactive | Active | Active | – | – |
| CSCC[C@@H](NCC[C@H](O)c1ccccc1)C(=O)O | inactive | inactive | inactive | inactive | inactive | – | – | – | – | Active | – |
| O=C(O)C[C@H](NCc1ccco1)C(=O)Cc1ccc(Cl)cc1 | inactive | inactive | inactive | inactive | inactive | – | – | – | – | – | – |
| O=C(O)C[C@H](c1ccncc1)c1c[nH]c2ccccc12 | Active | Active | inactive | Active | – | Active | Active | Active | Active | Active | – |
| CCc1cc(=O)oc2c3c(c(C)c(OCC(=O)O)c12)OC(C)(C)C=C3 | inactive | Active | – | inactive | Active | inactive | inactive | Active | Active | Active | – |
| O=C(O)CCCNC[C@@H](O)Cn1c2ccccc2c2ccccc21 | Active | Active | Active | – | – | Active | inactive | inactive | inactive | inactive | Activity [11]: Non-toxic |
| CN(C)c1ccc(/C=N/Nc2ccc(S(=O)(=O)O)cc2)cc1 | inactive | inactive | inactive | inactive | – | – | – | – | – | – | – |
| Cc1oc(C(=O)O)cc1COc1ccc2c3c(c(=O)oc2c1C)CCC3 | Active | Active | inactive | inactive | inactive | – | – | – | – | inactive | – |
| CC1(C)S[C@@H]2[C@H](NC(=O)[C@H](N)c3ccccc3)C(=O)N2[C@H]1C(=O)O [AMPICILLIN] | – | – | – | – | – | – | – | – | – | – | Activity [11]: Non-toxic; Activity (Staphylococcus aureus [12]): Active; Activity (Staphylococcus aureus [13]): Active; Activity (Staphylococcus aureus [14]): Active; Activity (Escherichia coli [15]): Active; Activity (Escherichia coli [16]): Active; Activity (Staphylococcus aureus [17]): Active; Activity (Staphylococcus aureus [18]): Active; Activity (Escherichia coli [19]): inactive; Activity (Pseudomonas aeruginosa [20]): inactive |
| Cc1c(OCC(=O)O)ccc2c(-c3ccccc3)cc(=O)oc12 | Active | Active | Active | Active | Active | – | – | – | – | Active | Activity [21]: Non-toxic; Activity [11]: Non-toxic |
| O=C(O)c1cccc(NC(=O)[C@H]2CCCC[C@@H]2C(=O)O)c1 | inactive | inactive | inactive | inactive | – | – | – | – | – | Active | – |
| O=C(O)c1ccc([C@H](O)[C@@H](O)c2ccccc2)cc1 | Active | Active | Active | – | Active | – | – | – | – | inactive | Activity [11]: Toxic |
| CCCCc1cc(=O)oc2c(C)c(O[C@H](C)C(=O)O)ccc12 | Active | Active | inactive | – | – | Active | Active | Active | Active | Active | – |
| CC(=O)C1=C(O)C(=O)N(CCC(=O)O)[C@@H]1c1ccc(C(C)C)cc1 | inactive | Active | inactive | Active | Active | Active | Active | Active | Active | Active | – |
| Cc1ncc(CO)c(CNc2ccc(Oc3ccccc3)cc2)c1O | Active | Active | Active | – | Active | – | – | – | – | Active | Activity [11]: Toxic |
| O=C1Nc2ccc(Cl)cc2C(c2cccc(O)c2)=N[C@H]1O | – | Active | Active | – | Active | – | – | – | – | Active | – |
| C[C@@H](NC[C@@H](O)Cn1c2ccccc2c2ccccc21)C(=O)O | inactive | inactive | inactive | inactive | inactive | – | – | – | – | inactive | – |

From ChEMBL document CHEMBL1250428, “Identification of novel bacterial histidine biosynthesis inhibitors using docking, ensemble rescoring, and whole-cell assays” (Bioorg Med Chem, 2010)
